Screens as filed in PubChem BioAssay.
Pemphigus Ab inh: blocks pemphigus antibody binding to human desmoglein-3. P32926. DSG3-coupled beads, scFv-anti-DSG3-GFP binding, flow cytometry; hits give low values. binding (percent of control), % at 10 µM. hit rate 0.48% among 310,000;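 active = binding more than 3 SD below its plate's average and above zero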;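 note: hits lower antibody fragment binding to DSG3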
T cell HTS: T cell immune modulators affecting CD8 T cell-vesicle binding | 2C CD8+ T cell-vesicle binding, flow cytometry; hits give low values | AID 2052 | response (vesicle binding), % at 7 µM | hit rate 0.068% among 330,000;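 active = response, share of CD8 T cells binding vesicles, and their 90th percentile fluorescence all below set limits, cut at about 80% in these data, passing the limit was not always enough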;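 note: values below 100% mean blocked vesicle binding to the CD8+ T cells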
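Material: 2C TCR transgenic mouse naive CD8+ T cells, MACS-purified. Also added: QL9-charged Drosophila Ld/ICAM-1/B7-1 vesicles. Timing: binding 1.5 h at 37 °C. Measured by: high-throughput flow cytometry with anti-B7-1 and anti-CD8 staining. Read-out: percent CD8+ FL2 mean versus row control. Controls: Unloaded micro-vesicles (low), QL9 vesicles with 0.7% DMSO (high).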
LANA-H2A inh: blocks KSHV LANA binding to histone H2A/H2B; AID 2629; cell-free LANA-H2A/H2B peptide, fluorescence polarization; inhibition, % (no concentration beside the values); hit rate 0.6% among 320,000; Q9QR71; in the data active = inhibition mostly above about 10%, no sharp cut-off; inactive = mostly below about 6.7%
HDAC3 inhib: blocks human histone deacetylase 3. O15379. recombinant HDAC3, fluorogenic peptide/trypsin coupled, fluorescence. inhibition, % at 8.3 µM. hit rate 0.15% among 320,000. AID 2718; in the data active = inhibition above about 26%, passing the limit was not always enough
Target sequence (O15379 whole entry, looked up): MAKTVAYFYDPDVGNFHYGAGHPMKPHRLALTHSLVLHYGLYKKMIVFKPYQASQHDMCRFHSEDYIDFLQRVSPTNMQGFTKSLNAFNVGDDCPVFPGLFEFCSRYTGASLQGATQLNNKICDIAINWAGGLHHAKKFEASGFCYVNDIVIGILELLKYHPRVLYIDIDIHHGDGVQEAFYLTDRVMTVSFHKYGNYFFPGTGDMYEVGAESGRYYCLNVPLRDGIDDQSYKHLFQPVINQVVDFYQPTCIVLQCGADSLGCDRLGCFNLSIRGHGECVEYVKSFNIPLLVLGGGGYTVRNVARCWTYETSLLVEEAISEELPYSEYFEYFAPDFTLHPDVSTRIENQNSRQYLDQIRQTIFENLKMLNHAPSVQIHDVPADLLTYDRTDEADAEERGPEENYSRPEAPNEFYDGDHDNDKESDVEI
Arrestin-AP2 inh: human beta-arrestin and AP2 interaction inhibition | FITC-arrestin peptide / GST-AP2 beads, flow cytometry; AP2 beta2 appendage carries R879A mutation | AID 504490 | hit rate 0.31% among 340,000 | inhibition, % at 10 µM;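 active = inhibition above a set limit, near 3 SD of compounds lacking own fluorescence, cut at about 54% in these data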;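 note: plate controls were DMSO wells for no effect and 5 µM unlabelled arrestin peptide for full effect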
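System: GST-AP2 R879A bound to glutathione beads, E. coli-expressed. Also added: 50 nM FITC-arrestin peptide. Schedule: compound with beads 12 min RT, then probe 1 h RT. Signal: bead flow cytometry, FITC channel. Read-out basis: percent response.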
An asterisk follows results filed as active; i = inactive; ? = inconclusive; · = no result given; + = active, no number; ! = not active in a repeat. The list is not random: actives were taken first. Their share in the collection is about 1.5%.

SMILES	Pemphigus Ab inh	T cell HTS	LANA-H2A inh	HDAC3 inhib	Arrestin-AP2 inh
O=C(Cc1cccs1)Nc1cccc(C(=O)Nc2ccc(C(=O)O)cc2)c1	101	309	51*	-9	18
CN(C)CC/C=C1\c2ccccc2COc2ccccc21	100	500	70*	·	2
Cc1nonc1OCCN1CCN(c2ccccc2[N+](=O)[O-])CC1	86	187	23*	3	-5
COc1ccc(C(=O)CSc2cc(C)[nH]c(=O)n2)cc1	132	366	-4	61*	-21
CCOc1ccc(-c2c(C(=O)N/N=C/c3ccc(OC)cc3)nnn2-c2nonc2N)cc1	77	7.5*	-4	-4	29
O=C(NC1CCS(=O)(=O)C1)c1cccnc1 (stereo not drawn)	·	27*	0	-6	·
CCCCOC(=O)c1ccc(NC(=O)C(=O)NCc2ccncc2)cc1	122	0.0*	2	0	6
CC(C)(C)c1ccc(C(=O)NC(=O)CSc2n[nH]c(N)n2)cc1	·	301	-4	-2	19
O=C(c1cccs1)N1CCN(C(=O)c2cccs2)C1=S	93	·	·	·	-12
CCOC(=O)C1CCCN(c2c(NCCCN(CC)c3ccccc3)c(=O)c2=O)C1 (stereo not drawn)	100	150	17*	-5	13
CC(=O)c1cccc(N2C(=NC(=O)C3CCCCC3)SC3CS(=O)(=O)CC32)c1 (stereo not drawn)	126	268	-5	-1	-1
CC(C)(C)c1[nH]nc2c1C(c1cccnc1)C(C#N)=C(N)O2 (stereo not drawn)	101	762	3	-2	-1
Cc1ccc(S(=O)(=O)N(CC(=O)N=Nc2c(O)[nH]c3ccccc23)c2cccc(C)c2)cc1	85*	241	2	24	1
Cc1nc2ccc(NC(=O)c3ccc(S(=O)(=O)N4CCOCC4)cc3)cc2s1	81*	376	0	-2	14
CCOC(=O)C1CCCN(CCC(=O)Nc2cc(OC)ccc2OC)C1 (stereo not drawn)	112	231	-3	-1	0
CSCCC(NC(=O)c1ccco1)C(=O)NCC1CCCCC1 (stereo not drawn)	100	314	-3	5	12
CC(Sc1ccccc1)C(=O)N1CCN(S(=O)(=O)c2ccc(Cl)cc2)CC1 (stereo not drawn)	·	408	-4	4	-18
C=CCn1c(SCC(=O)Nc2ccc(-c3nc4ccc(C)cc4s3)cc2)nnc1-c1ccccc1	95	147	159*	-11	9
COc1ccc(-c2nc3cnccn3c2NCc2ccccc2)cc1SC1CCCCC1	146	141	-5	29*	-1
CCc1ccccc1OCC(=O)Nc1cc(S(=O)(=O)N(CC)CC)ccc1N1CCOCC1	95	550	-5	8	-6
COc1ccc2c(c1OC)C(=O)N1C2SC[C@H]1C(=O)NC1CCCC1 (stereo partly drawn)	·	79	0	-2	7
Cc1nnc(NC(=O)C2COc3ccccc3O2)s1 (stereo not drawn)	101	303	9	-5	4
COc1ccc(Nc2ncnc3c2cnn3-c2cccc(C)c2)cc1OC	34*	·	·	·	7
Cc1ccc(NC(=S)N2CCCC(CO)C2)c(C)c1 (stereo not drawn)	85	174	30*	-5	6
COc1ccc(-n2c(=S)[nH]c3cc(C(=O)NCc4cccnc4)ccc3c2=O)cc1	101	239	0	-2	0
SMILES	Pemphigus Ab inh	T cell HTS	LANA-H2A inh	HDAC3 inhib	Arrestin-AP2 inh
Cc1csc(-c2coc3cc(O)cc(C)c3c2=O)n1	117	275	8.1*	12	-42
COc1ccc(-c2cc3ccc(OCC(=O)NCC4CCC(C(=O)O)CC4)cc3oc2=O)cc1 (stereo not drawn)	102	213	3	-220	23
Cc1c(C(=O)NNC(=O)c2cccnc2)cccc1[N+](=O)[O-]	100	0.0*	1	0	-6
COc1ccc(C2CC(C)(c3ccc(OC)cc3OC)Nc3ccccc3N2)c(OC)c1 (stereo not drawn)	130	66*	8	3	21
CCOc1ccc(Nc2ncnc3c2cnn3-c2ccccc2)cc1	48*	477	1	4	-2
Cc1cc(C)c(C)c(S(=O)(=O)N2CCCN(C)CC2)c1C	101	300	1	0	20
CCN(CC)CCNC(=O)c1ccc(NC(=O)C2CC(=O)N(c3ccc4c(c3)OCCO4)C2)cc1 (stereo not drawn)	126	131	61*	-1	-8
COc1ccccc1OCC(=O)N/N=C/c1cccc2cccnc12	·	309	2	4	41
CCOc1ccc(CCNC(=O)COC(=O)CNS(=O)(=O)c2ccc(NC(C)=O)cc2)cc1OCC	96	366	2	-10	26
O=C(C1CCCN(S(=O)(=O)c2ccc(F)cc2)C1)N1CCCCC1 (stereo not drawn)	107	850	-9	4	-11
O=C(CCC(=O)OCC(=O)c1ccccc1)Nc1cccc2cccnc12	8.4*	131	0	0	7
O=C(Nc1cc(Cl)ccc1Oc1ccccc1)c1ccccc1F	97	225	1	0	-11
COC(=O)c1ccc(C2C(Oc3ccccc3)C(=O)N2CCc2ccc(OC)c(OC)c2)cc1 (stereo not drawn)	83*	732	1	-10	14
CCN(CC)S(=O)(=O)c1cccc(-c2nnc(SCCOc3ccc(Cl)cc3)o2)c1	-11*	613	-8	10	-5
O=C(c1cccc(N2C(=O)C3C4C=CC(C4)C3C2=O)c1)N1CCN(c2ccccc2Cl)CC1 (stereo not drawn)	?	797	-1	-1	12
Cc1cccc(N2CC(C(=O)Nc3nnc(SCc4ccccn4)s3)CC2=O)c1 (stereo not drawn)	90	432	0	-6	-14
N#Cc1nc(COc2ccc(-c3ccccc3)cc2)oc1NCCCN1CCOCC1	98	314	1	10	83*
Cc1cccc2cc(COC(=O)C3CCCCC3)c(=O)[nH]c12	-4.6*	239	-2	0	-4
COc1ccccc1CNC1CCCc2ccccc21 (stereo not drawn)	111	207	0	4	-8
COCC(=O)N1CCC2CC1c1c(-c3ccc(C(F)(F)F)cc3)cccc12 (stereo not drawn)	106	·	·	·	2
NSc1nc(N)c2nc(-c3ccccc3)c(-c3ccccc3)nc2n1	67*	296	-6	-13	-8
Cc1cccc(Oc2coc3cc(OC(=O)c4cncc(Br)c4)ccc3c2=O)c1	101	978	3.5*	-11	13
Cc1ccc(-c2nc3ccccc3nc2-c2ccccc2)cc1	101	285	0	3	-5
Cc1cc(C(=O)N2CCCC2C(=O)O)c(C)o1 (stereo not drawn)	96	464	18*	-1	1
Cc1nc(-c2ccc(F)cc2)c(CC(=O)N(C)CC(=O)Nc2cccc(F)c2)s1	98	·	·	·	·
COc1ccc(Cc2nnc(NC(=O)c3ccccc3C)s2)cc1	106	242	-6	-2	4
